ChEMBL document CHEMBL3612027, “Substrate-guided optimization of the syringolins yields potent proteasome inhibitors with activity against leukemia cell lines” (Bioorg Med Chem, 2015)

Experiments:
K562 [1] = experiment: Cytotoxicity against human K562 cells after 48 hrs; format: functional; conditions: K562, 48 h
[2] = Cytotoxicity against human RPMI-8226 cells after 48 hrs; format: functional; conditions: RPMI-8226, 48 h
SR = experiment: Cytotoxicity against human SR cells after 48 hrs; format: functional
Outline: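 Dose-dependent growth inhibition was assessed at the National Cancer Institute against its cancer cell line panel as a follow-up to the 10 micromolar single-dose screen.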

K562 [3] = experiment: Cytotoxicity against human K562 cells assessed as cell growth at 10 uM after 48 hrs relative to control; format: functional; conditions: K562, 48 h, read-out: Activity
Outline: (§1)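 Run at the National Cancer Institute as a single-dose screen across its 60-cell-line cancer panel. Compound was tested at 10 micromolar, and growth was expressed as a percentage of negative-control cultures.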

RPMI-8226 = experiment: Cytotoxicity against human RPMI8226 cells assessed as cell growth at 10 uM after 48 hrs relative to control; format: functional; conditions: RPMI-8226, 48 h, read-out: Activity; outline: as §1
A549 = experiment: Cytotoxicity against human A549 cells assessed as cell growth at 10 uM after 48 hrs relative to control; format: functional; conditions: A549, 48 h, read-out: Activity; outline: as §1
HOP-62 = experiment: Cytotoxicity against human HOP62 cells assessed as cell growth at 10 uM after 48 hrs relative to control; format: functional; conditions: HOP-62, 48 h, read-out: Activity; outline: as §1
HOP-92 = experiment: Cytotoxicity against human HOP92 cells assessed as cell growth at 10 uM after 48 hrs relative to control; format: functional; conditions: HOP-92, 48 h, read-out: Activity; outline: as §1
NCI-H226 = experiment: Cytotoxicity against human NCI-H226 cells assessed as cell growth at 10 uM after 48 hrs relative to control; format: functional; conditions: NCI-H226, 48 h, read-out: Activity; outline: as §1
NCI-H322M = experiment: Cytotoxicity against human NCI-H322M cells assessed as cell growth at 10 uM after 48 hrs relative to control; format: functional; conditions: read-out: Activity; outline: as §1
COLO 205 = experiment: Cytotoxicity against human COLO205 cells assessed as cell growth at 10 uM after 48 hrs relative to control; format: functional; conditions: COLO 205, 48 h, read-out: Activity; outline: as §1
HCC 2998 = experiment: Cytotoxicity against human HCC2998 cells assessed as cell growth at 10 uM after 48 hrs relative to control; format: functional; conditions: HCC 2998, 48 h, read-out: Activity; outline: as §1
HCT-15 = experiment: Cytotoxicity against human HCT15 cells assessed as cell growth at 10 uM after 48 hrs relative to control; format: functional; conditions: HCT-15, 48 h, read-out: Activity; outline: as §1
KM12 = experiment: Cytotoxicity against human KM12 cells assessed as cell growth at 10 uM after 48 hrs relative to control; format: functional; conditions: KM12, 48 h, read-out: Activity; outline: as §1
SF-268 = experiment: Cytotoxicity against human SF268 cells assessed as cell growth at 10 uM after 48 hrs relative to control; format: functional; conditions: SF-268, 48 h, read-out: Activity; outline: as §1
SF-295 = experiment: Cytotoxicity against human SF295 cells assessed as cell growth at 10 uM after 48 hrs relative to control; format: functional; conditions: SF-295, 48 h, read-out: Activity; outline: as §1
SNB-19 = experiment: Cytotoxicity against human SNB19 cells assessed as cell growth at 10 uM after 48 hrs relative to control; format: functional; conditions: SNB-19, 48 h, read-out: Activity
Outline: (§2)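 Submitted to the National Cancer Institute for a single-dose screen at 10 micromolar against 60 cancer cell lines. Growth is expressed relative to negative-control cultures.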

SNB-75 = experiment: Cytotoxicity against human SNB75 cells assessed as cell growth at 10 uM after 48 hrs relative to control; format: functional; conditions: SNB-75, 48 h, read-out: Activity; outline: as §2
LOX IMVI = experiment: Cytotoxicity against human LOXIMVI cells assessed as cell growth at 10 uM after 48 hrs relative to control; format: functional; conditions: read-out: Activity; outline: as §1
SK-MEL-28 = experiment: Cytotoxicity against human SK-MEL-28 cells assessed as cell growth at 10 uM after 48 hrs relative to control; format: functional; conditions: SK-MEL-28, 48 h, read-out: Activity; outline: as §1
SK-MEL-5 = experiment: Cytotoxicity against human SK-MEL-5 cells assessed as cell growth at 10 uM after 48 hrs relative to control; format: functional; conditions: SK-MEL-5, 48 h, read-out: Activity; outline: as §1
OVCAR-4 = experiment: Cytotoxicity against human OVCAR4 cells assessed as cell growth at 10 uM after 48 hrs relative to control; format: functional; conditions: OVCAR-4, 48 h, read-out: Activity; outline: as §1
OVCAR-5 = experiment: Cytotoxicity against human OVCAR5 cells assessed as cell growth at 10 uM after 48 hrs relative to control; format: functional; conditions: OVCAR-5, 48 h, read-out: Activity; outline: as §1
SK-OV-3 = experiment: Cytotoxicity against human SKOV3 cells assessed as cell growth at 10 uM after 48 hrs relative to control; format: functional; conditions: SK-OV-3, 48 h, read-out: Activity; outline: as §1
CAKI-1 = experiment: Cytotoxicity against human Caki1 cells assessed as cell growth at 10 uM after 48 hrs relative to control; format: functional; conditions: CAKI-1, 48 h, read-out: Activity; outline: as §1
UO-31 = experiment: Cytotoxicity against human UO31 cells assessed as cell growth at 10 uM after 48 hrs relative to control; format: functional; conditions: UO-31, 48 h, read-out: Activity; outline: as §2
MCF7 = experiment: Cytotoxicity against human MCF7 cells assessed as cell growth at 10 uM after 48 hrs relative to control; format: functional; conditions: MCF7, 48 h, read-out: Activity; outline: as §1
T47D = experiment: Cytotoxicity against human T47D cells assessed as cell growth at 10 uM after 48 hrs relative to control; format: functional; conditions: read-out: Activity; outline: as §2
MDA-MB-468 = experiment: Cytotoxicity against human MDA-MB-468 cells assessed as cell growth at 10 uM after 48 hrs relative to control; format: functional; conditions: MDA-MB-468, 48 h, read-out: Activity; outline: as §1
NCI-H522 = experiment: Cytotoxicity against human NCI-H522 cells assessed as cell growth at 10 uM after 48 hrs relative to control; format: functional; conditions: NCI-H522, 48 h, read-out: Activity; outline: as §1
[4] = target: T1, Proteasome Macropain subunit MB1 (Homo sapiens) (UniProt P28074)
T1 sequence (whole entry): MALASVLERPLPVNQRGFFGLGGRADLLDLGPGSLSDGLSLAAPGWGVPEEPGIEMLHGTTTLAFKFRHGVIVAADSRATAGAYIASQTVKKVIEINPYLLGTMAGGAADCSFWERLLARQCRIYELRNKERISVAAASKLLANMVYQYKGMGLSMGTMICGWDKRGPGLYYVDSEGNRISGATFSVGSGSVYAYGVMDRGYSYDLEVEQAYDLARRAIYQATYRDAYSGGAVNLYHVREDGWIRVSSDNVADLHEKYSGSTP

SMILES	GI50 (K562 [1]) [µM]	GI50 [2] [nM]	GI50 (SR) [nM]	growth at 10 µM (K562 [3]) [%]	growth at 10 µM (RPMI-8226) [%]	growth at 10 µM (A549) [%]	growth at 10 µM (HOP-62) [%]	growth at 10 µM (HOP-92) [%]	growth at 10 µM (NCI-H226) [%]	growth at 10 µM (NCI-H322M) [%]	growth at 10 µM (COLO 205) [%]	growth at 10 µM (HCC 2998) [%]	growth at 10 µM (HCT-15) [%]	growth at 10 µM (KM12) [%]	growth at 10 µM (SF-268) [%]	growth at 10 µM (SF-295) [%]	growth at 10 µM (SNB-19) [%]	growth at 10 µM (SNB-75) [%]	growth at 10 µM (LOX IMVI) [%]	growth at 10 µM (SK-MEL-28) [%]	other results
COC(=O)[C@@H](NC(=O)N[C@@H](Cc1ccccc1)C(=O)N[C@H]1CCCCNC(=O)/C=C/[C@H](Cc2ccccc2)NC1=O)C(C)C	14.6	2720	2780	34.7	7.17	68.6	51.6	15.7	-44.2	98.1	44.6	5.56	101	7.99	10.1	51.3	39.8	-40.2	-4.92	33.3	growth at 10 µM (SK-MEL-5): 18.6%; growth at 10 µM (OVCAR-4): 53.3%; growth at 10 µM (OVCAR-5): 87%; growth at 10 µM (SK-OV-3): 61.1%; growth at 10 µM (CAKI-1): 106%; growth at 10 µM (UO-31): 89.6%; growth at 10 µM (MCF7): 37.4%; growth at 10 µM (T47D): 8.25%; growth at 10 µM (MDA-MB-468): 0.26%; growth at 10 µM (NCI-H522): -37%; Kin [4]: 0.000623 s⁻¹
COC(=O)[C@@H](NC(=O)N[C@@H](Cc1ccccc1)C(=O)N[C@H]1CCCCNC(=O)/C=C/[C@H](Cc2c[nH]c3ccccc23)NC1=O)C(C)C	2.94	343	453	82.1	21.2	95.5	113	91.3	65.7	99.4	94	91.8	110	94.6	78.8	99.7	51.2	33	64.7	62.7	growth at 10 µM (SK-MEL-5): 63.9%; growth at 10 µM (OVCAR-4): 102%; growth at 10 µM (OVCAR-5): 113%; growth at 10 µM (SK-OV-3): 95.4%; growth at 10 µM (CAKI-1): 106%; growth at 10 µM (UO-31): 84%; growth at 10 µM (MCF7): 40.3%; growth at 10 µM (T47D): 34.4%; growth at 10 µM (MDA-MB-468): 18%; growth at 10 µM (NCI-H522): -0.14%
